Calls of active or inactive are those of the source. No cut-off for these calls is given here.
Legend:
[1] = molecular target: T1, Reduced folate transporter (Homo sapiens) (UniProt P41440); assay: Inhibition of human RFC2 expressed in human HeLa R1-11 cells assessed as reduction in [3H]MTX uptake at pH 7.2 at 1 uM measured over 2 mins relative to control; type: cell-based
T1 sequence (whole entry): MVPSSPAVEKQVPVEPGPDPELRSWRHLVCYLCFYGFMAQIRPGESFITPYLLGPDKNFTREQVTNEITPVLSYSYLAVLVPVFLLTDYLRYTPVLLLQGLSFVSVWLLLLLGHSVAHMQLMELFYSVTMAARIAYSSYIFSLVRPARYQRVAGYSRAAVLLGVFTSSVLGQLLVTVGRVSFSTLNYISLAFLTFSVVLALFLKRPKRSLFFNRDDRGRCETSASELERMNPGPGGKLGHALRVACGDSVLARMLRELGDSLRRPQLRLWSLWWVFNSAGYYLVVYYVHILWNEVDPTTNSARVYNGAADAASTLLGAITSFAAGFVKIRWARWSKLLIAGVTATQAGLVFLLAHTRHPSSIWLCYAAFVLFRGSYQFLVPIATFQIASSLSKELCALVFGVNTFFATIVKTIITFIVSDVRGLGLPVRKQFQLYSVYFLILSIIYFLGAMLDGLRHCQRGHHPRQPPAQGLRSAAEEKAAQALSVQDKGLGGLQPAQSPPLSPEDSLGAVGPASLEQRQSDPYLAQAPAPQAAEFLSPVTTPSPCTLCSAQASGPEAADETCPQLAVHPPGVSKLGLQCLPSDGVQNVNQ

[2] = molecular target: Folate receptor beta (Homo sapiens) (UniProt P14207); assay: Displacement of [3H]folic acid from human FRbeta expressed in Chinese hamster D4 cells at 10 to 1000 nM after 15 mins; type: cell-based
Chain of Folate receptor beta (Homo sapiens) (P14207 17-230 limits assumed): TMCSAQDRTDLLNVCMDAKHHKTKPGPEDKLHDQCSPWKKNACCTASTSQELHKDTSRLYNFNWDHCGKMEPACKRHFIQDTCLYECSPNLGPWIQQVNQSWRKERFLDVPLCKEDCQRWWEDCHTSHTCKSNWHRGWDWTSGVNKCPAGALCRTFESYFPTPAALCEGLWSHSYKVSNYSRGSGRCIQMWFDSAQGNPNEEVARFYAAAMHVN
Procedure, shortened: (§1)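 RT16 (FRα) or D4 (FRβ) CHO cells at ~80% confluence were washed with PBS at 4 °C, then with pH 3.5 acetate buffer to strip bound folate, then HEPES-buffered saline pH 7.4. Cells were incubated with 50 nM [³H]folic acid plus competitor (10–1000 nM) for 15 min at 4 °C, washed, and solubilized in NaOH. Bound radioactivity was normalized to protein.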

[3] = molecular target: T2, Proton-coupled folate transporter (Homo sapiens) (UniProt Q96NT5); assay: Inhibition of human PCFT expressed in Chinese hamster R2/PCFT4 cells assessed as reduction in [3H]MTX uptake at pH 5.5 at 1 uM measured over 2 mins relative to control; type: cell-based
T2 sequence (whole entry): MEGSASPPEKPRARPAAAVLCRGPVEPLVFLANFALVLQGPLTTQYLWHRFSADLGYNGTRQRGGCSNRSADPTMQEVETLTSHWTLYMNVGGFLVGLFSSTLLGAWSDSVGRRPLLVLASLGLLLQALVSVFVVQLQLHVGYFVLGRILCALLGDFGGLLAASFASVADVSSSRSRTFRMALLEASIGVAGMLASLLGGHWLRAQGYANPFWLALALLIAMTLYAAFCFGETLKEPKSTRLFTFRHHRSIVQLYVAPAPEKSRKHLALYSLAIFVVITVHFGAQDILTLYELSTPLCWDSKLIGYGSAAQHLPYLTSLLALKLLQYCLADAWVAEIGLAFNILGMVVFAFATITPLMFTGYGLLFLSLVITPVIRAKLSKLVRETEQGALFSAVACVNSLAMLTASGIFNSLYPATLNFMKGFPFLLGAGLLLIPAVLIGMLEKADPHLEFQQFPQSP

[4] = molecular target: Folate receptor alpha (Homo sapiens) (UniProt P15328); assay: Displacement of [3H]folic acid from human FRalpha expressed in Chinese hamster RT16 cells at 10 to 1000 nM after 15 mins; type: cell-based; procedure, shortened: as §1
Chain of Folate receptor alpha (Homo sapiens) (P15328 25-234 limits assumed): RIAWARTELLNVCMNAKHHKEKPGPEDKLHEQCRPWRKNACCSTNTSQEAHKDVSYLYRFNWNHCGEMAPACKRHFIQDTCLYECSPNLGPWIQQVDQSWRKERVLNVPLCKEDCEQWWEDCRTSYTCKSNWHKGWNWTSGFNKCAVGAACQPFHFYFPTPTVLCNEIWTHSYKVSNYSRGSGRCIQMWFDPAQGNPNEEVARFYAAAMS

[5] = Antiproliferative activity in Chinese hamster R2 cells deficient in RFC, PCFT, and FRalpha assessed as reduction in cell growth after 96 hrs by Cell-Titer Blue assay; type: cell-based; details: Cricetulus griseus, R2, 96 h
IGROV-1 [6] = assay: Antiproliferative activity against FRalpha […] human IGROV1 KD10 cells after 96 hrs by Cell-Titer Blue assay; type: functional, cell-based; details: IGROV-1, 96 h
IGROV-1 [7] = assay: Antiproliferative activity against FRalpha […] human IGROV1 KD4 cells after 96 hrs by Cell-Titer Blue assay; type: functional, cell-based; details: IGROV-1, 96 h
[8] = molecular target: T2, Proton-coupled folate transporter (Homo sapiens); assay: Inhibition of human PCFT expressed in Chinese hamster R2/PCFT4 cells assessed as reduction in [3H]MTX uptake at pH 5.5 at 1 to 10 uM measured over 2 mins; type: cell-based
[9] = molecular target: T2, Proton-coupled folate transporter (Homo sapiens); assay: Inhibition of human PCFT expressed in Chinese hamster R2/PCFT4 cells assessed as reduction in [3H]MTX uptake at pH 5.5 at 10 uM measured over 2 mins relative to control; type: cell-based
IGROV-1 [10] = assay: Antiproliferative activity against human IGROV1 cells harboring non targeted control shRNA sequence after 96 hrs by Cell-Titer Blue assay; type: functional, cell-based; details: IGROV-1, 96 h
IGROV-1 [11] = assay: Antiproliferative activity against wild type human IGROV1 cells after 96 hrs by Cell-Titer Blue assay; type: functional, cell-based; details: IGROV-1, 96 h
A2780 = assay: Antiproliferative activity against human A2780 cells after 96 hrs by Cell-Titer Blue assay; type: functional, cell-based; details: A2780, 96 h
[12] = molecular target: T1, Reduced folate transporter (Homo sapiens); assay: Inhibition of human RFC2 expressed in human HeLa R1-11 cells assessed as reduction in [3H]MTX uptake at pH 7.2 at 10 uM measured over 2 mins relative to control; type: cell-based
[13] = molecular target: T3, Proton-coupled folate transporter (Homo sapiens, UniProt Q96NT5); assay: Inhibition of human PCFT expressed in Chinese hamster R2/PCFT4 cells assessed as reduction in [3H]MTX uptake at pH 5.5 measured over 2 mins by Dixon plot analysis; type: cell-based
T3 sequence (Q96NT5 whole entry): T2 sequence (whole entry)
Procedure, shortened: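 Competitor concentrations ranged from 0.05 to 0.5 μM. Ki was obtained by Dixon plot. Mean ± SE of four independent experiments.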

IGROV-1 [14] = assay: Antiproliferative activity against human IGROV1 cells at 1 to 1000 nM in presence of 320 uM AICA after 96 hrs by Cell-Titer Blue assay; type: functional, cell-based
Procedure, shortened: (§2)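 IGROV1 cells, 2000/well, in folate-free RPMI 1640 with 10% dialyzed FBS, L-glutamine, 25 nM LCV. A range of drug concentrations was given with thymidine (10 μM), adenosine (60 μM) or AICA (320 μM) added. After 96 h, proliferation was measured by Cell-Titer Blue fluorescence. At least triplicate experiments.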

IGROV-1 [15] = assay: Antiproliferative activity against human IGROV1 cells at 1 to 1000 nM in presence of 60 uM adenosine after 96 hrs by Cell-Titer Blue assay; type: functional, cell-based; procedure, shortened: as §2
IGROV-1 [16] = assay: Antiproliferative activity against human IGROV1 cells at 1 to 1000 nM in presence of 10 uM thymidine after 96 hrs by Cell-Titer Blue assay; type: functional, cell-based; procedure, shortened: as §2
[17] = molecular target: T1, Reduced folate transporter (Homo sapiens); assay: Inhibition of human RFC2 expressed in human HeLa R1-11 cells assessed as reduction in [3H]MTX uptake at pH 7.2 at 10 uM measured over 2 mins relative to control
[18] = molecular target: T4, Trifunctional purine biosynthetic protein adenosine-3 (Homo sapiens, UniProt P22102); assay: Inhibition of GARFTase in human IGROV1 cells assessed as decrease in incorporation of [14C(U)glycine into [14C]formyl GAR formation after 24 hrs; type: cell-based
T4 sequence (P22102 whole entry): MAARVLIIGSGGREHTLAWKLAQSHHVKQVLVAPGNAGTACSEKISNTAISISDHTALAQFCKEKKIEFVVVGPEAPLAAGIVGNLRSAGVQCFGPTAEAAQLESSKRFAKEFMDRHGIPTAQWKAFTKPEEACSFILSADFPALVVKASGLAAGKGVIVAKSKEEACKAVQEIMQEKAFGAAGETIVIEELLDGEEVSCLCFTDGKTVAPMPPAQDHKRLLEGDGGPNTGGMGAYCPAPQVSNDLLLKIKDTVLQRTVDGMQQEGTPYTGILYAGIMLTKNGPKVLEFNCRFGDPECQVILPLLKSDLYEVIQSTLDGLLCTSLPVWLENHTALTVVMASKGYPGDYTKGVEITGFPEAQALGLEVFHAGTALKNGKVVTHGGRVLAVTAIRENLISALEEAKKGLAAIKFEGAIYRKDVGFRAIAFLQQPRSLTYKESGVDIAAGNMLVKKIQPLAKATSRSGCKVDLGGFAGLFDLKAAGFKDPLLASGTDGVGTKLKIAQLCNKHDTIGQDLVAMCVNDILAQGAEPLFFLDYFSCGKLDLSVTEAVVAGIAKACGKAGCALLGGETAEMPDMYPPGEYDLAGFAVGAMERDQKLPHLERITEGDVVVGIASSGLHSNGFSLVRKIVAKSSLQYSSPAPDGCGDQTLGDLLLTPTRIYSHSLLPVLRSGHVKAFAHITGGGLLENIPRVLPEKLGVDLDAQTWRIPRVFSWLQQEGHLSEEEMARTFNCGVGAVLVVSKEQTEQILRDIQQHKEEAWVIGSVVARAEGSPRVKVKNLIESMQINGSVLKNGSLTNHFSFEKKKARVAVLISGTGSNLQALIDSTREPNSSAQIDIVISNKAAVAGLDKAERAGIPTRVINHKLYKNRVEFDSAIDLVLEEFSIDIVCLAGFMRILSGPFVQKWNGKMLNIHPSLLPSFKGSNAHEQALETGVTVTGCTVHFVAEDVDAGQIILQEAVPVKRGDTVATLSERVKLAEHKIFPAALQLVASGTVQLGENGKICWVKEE

inhibition [1]	inhibition [3]	inhibition [4]	inhibition [8]	inhibition [9]	IC50 (A2780)	inhibition [12]	Ki [13]	inhibition [17]	IC50 [18]	SMILES	inhibition [2]	IC50 [5]	IC50 (IGROV-1 [6])	IC50 (IGROV-1 [7])	IC50 (IGROV-1 [10])	IC50 (IGROV-1 [11])	Activity (IGROV-1 [14])	Activity (IGROV-1 [15])	Activity (IGROV-1 [16])
inactive	Active	–	Active	Active	2.72 nM	inactive	630 nM	–	–	Nc1nc2[nH]c(CCCc3ccc(C(=O)N[C@@H](CCC(=O)O)C(=O)O)cc3)cc2c(=O)[nH]1	–	> 1000 nM	–	–	–	–	inactive	inactive	Active
–	60 to 85%	Active	Active	90 to 95%	7.6 nM	< 30%	70 nM	< 30%	1.2 nM	Nc1nc2[nH]c(CCCc3csc(C(=O)N[C@@H](CCC(=O)O)C(=O)O)c3F)cc2c(=O)[nH]1	Active	20.5 nM	42.2 nM	85.6 nM	5.61 nM	6.92 nM	–	–	–
inactive	Active	Active	Active	Active	5.42 nM	inactive	240 nM	–	–	Nc1nc2[nH]c(CCCCc3ccc(C(=O)N[C@@H](CCC(=O)O)C(=O)O)nc3)cc2c(=O)[nH]1	–	–	30.5 nM	64.1 nM	1.55 nM	1.87 nM	–	–	–

SMILES	inhibition [1]	inhibition [3]	inhibition [4]	inhibition [8]	inhibition [9]	IC50 (A2780)	inhibition [12]	Ki [13]	inhibition [17]	IC50 [18]	inhibition [2]	IC50 [5]	IC50 (IGROV-1 [6])	IC50 (IGROV-1 [7])	IC50 (IGROV-1 [10])	IC50 (IGROV-1 [11])	Activity (IGROV-1 [14])	Activity (IGROV-1 [15])	Activity (IGROV-1 [16])
Nc1nc2[nH]c(CCCCc3csc(C(=O)N[C@@H](CCC(=O)O)C(=O)O)c3)cc2c(=O)[nH]1	inactive	Active	Active	Active	Active	28.8 nM	inactive	360 nM	–	–	Active	> 1000 nM	> 1000 nM	> 1000 nM	40.7 nM	54.3 nM	–	–	–

From ChEMBL document CHEMBL4308835, “Fluorine-Substituted Pyrrolo[2,3- d]Pyrimidine Analogues with Tumor Targeting via Cellular Uptake by Folate Receptor α and the Proton-Coupled Folate Transporter and Inhibition of de Novo Purine Nucleotide Biosynthesis” (J Med Chem, 2018)
